ChEMBL document CHEMBL4350970, “Rational Design of 5-(4-(Isopropylsulfonyl)phenyl)-3-(3-(4-((methylamino)methyl)phenyl)isoxazol-5-yl)pyrazin-2-amine (VX-970, M6620): Optimization of Intra- and Intermolecular Polar Interactions of a New Ataxia Telangiectasia Mutated and Rad3-Related (ATR) Kinase Inhibitor” (J Med Chem, 2019)
Values after ≈ are worked out from the molar mass of the structure shown. Active and inactive are the calls of the source. The calls are words filed in the database; no cut-off is given here.

Experiments:
[1] = biological target: Voltage-gated inwardly rectifying potassium channel KCNH2 (Homo sapiens, UniProt Q12809); experiment: Inhibition of human ERG
[2] = Permeability across apical to basolateral side in human Caco2 cells; type: ADME, cell-based; settings: Caco-2, read-out: permeability
[3] = biological target: Receptor-type tyrosine-protein kinase FLT3 (Homo sapiens, UniProt P36888); experiment: Inhibition of human Flt3
[4] = Half life in Sprague-Dawley rat at 10 mg/kg administered as iv infusion for 3 hrs; type: ADME, organism-based; settings: in vivo
Method in brief: (§1)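 Male Sprague-Dawley rats (about 200-350 g), catheterized in jugular and femoral veins under isoflurane; n=3. IV infusion at 3.33 mg/kg/h for 3 h (nominal 10 mg/kg, as free base) in 5% Captisol:2.5% mannitol in water. Jugular blood drawn at 0-51 h, centrifuged 3,000 G, 10 min, 4 °C; plasma collected.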

[5] = biological target: Tyrosine-protein kinase ABL1 (Homo sapiens, UniProt P00519, T315I); experiment: ATP competitive inhibition of human ABL T315I mutant
[6] = biological target: Cytochrome P450 2D6, Homo sapiens (UniProt P10635); experiment: Inhibition of CYP2D6 (unknown origin)
[7] = biological target: Receptor-type tyrosine-protein kinase FLT3 (Homo sapiens, UniProt P36888, D835Y); experiment: ATP competitive inhibition of human Flt3 D835Y mutant
HCT-116 [8] = experiment: Potentiation of cisplatin-induced antiproliferative activity against human HCT116 cells assessed as reduction in cell viability at < 50 nM measured after 96 hrs by MTS assay; type: functional, cell-based
Method in brief: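 HCT116 cells plated and left to adhere overnight. Compound and cisplatin added the next day at set concentrations, then incubated 96 h. MTS reagent added; absorbance at 490 nm read after 1 h. Synergy and antagonism assessed by MacSynergy analysis.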

[9] = Aqueous solubility of the compound in PBS incubated overnight by UPLC-MS analysis; type: physicochemical
Method in brief: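 Compounds dissolved in DMSO (standard) or in DPBS (10 mM phosphate, 140 mM NaCl) to at most 200 µM. PBS samples sealed, shaken overnight at room temperature, then centrifuged 45 min at 4000 rpm, 22 °C. UV AUC from UPLC-MS compared with the DMSO standard: solubility = AUC(PBS)/AUC(standard) × [standard].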

[10] = biological target: DNA-dependent protein kinase catalytic subunit (Homo sapiens, UniProt P78527); experiment: Inhibition of purified recombinant human full-length DNA-PK using EPPLSQEAFADLWKKK peptide as substrate measured after 2 hrs in presence of [gamma-33P] ATP by microbeta liquid scintillation counting analysis
Method in brief: (§2)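 Radiometric phosphate incorporation assay with full-length kinase (ATR and ATM made in-house; DNA-PK purchased) premixed with buffer and target peptide. Compound added in DMSO over a range of concentrations, final DMSO 7%. Started with [γ-33P]ATP at 25 °C. Stopped with phosphoric acid (final 100 mM) and ATP (final […]), captured on phosphocellulose, washed with 100 mM phosphoric acid, then scintillation counted. Dose-response fitting.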

[11] = biological target: Glycogen synthase kinase-3 beta (Homo sapiens, UniProt P49841); experiment: Inhibition of human GSK3beta
[12] = biological target: Tyrosine-protein kinase Mer (Homo sapiens, UniProt Q12866); experiment: ATP competitive inhibition of human Mer
[13] = biological target: Tyrosine-protein kinase JAK2 (Homo sapiens, UniProt O60674); experiment: Inhibition of human JAK2
[14] = biological target: Mitogen-activated protein kinase kinase kinase 9 (Homo sapiens, UniProt P80192); experiment: ATP competitive inhibition of human MLK1
[15] = biological target: Serine-protein kinase ATM (Homo sapiens, UniProt Q13315); experiment: Inhibition of full-length ATM (unknown origin) using DPSVEPPLSQETFSDKKK peptide as substrate measured after 24 hrs in presence of [gamma-33P] ATP by microbeta liquid scintillation counting analysis; method in brief: as §2
[16] = Volume of distribution at steady state in Sprague-Dawley rat at 10 mg/kg administered as iv infusion for 3 hrs; type: ADME, organism-based; settings: in vivo, read-out: Vdss; method in brief: as §1
[17] = biological target: Glycogen synthase kinase-3 alpha (Homo sapiens, UniProt P49840); experiment: ATP competitive inhibition of human GSK3alpha
[18] = biological target: Vascular endothelial growth factor receptor 3 (Homo sapiens, UniProt P35916); experiment: ATP competitive inhibition of human Flt4
[19] = Dissociation constant, pKa of compound; type: physicochemical
[20] = biological target: Tyrosine-protein kinase SYK (Homo sapiens, UniProt P43405); experiment: Inhibition of human SYK
Cytochrome P450 2C9 = Cytochrome P450 2C9 (Homo sapiens, UniProt P11712); experiment: Inhibition of CYP2C9 (unknown origin); type: ADME
[21] = biological target: Dual specificity tyrosine-phosphorylation-regulated kinase 2 (Homo sapiens, UniProt Q92630); experiment: ATP competitive inhibition of human DYRK2
[22] = biological target: Mast/stem cell growth factor receptor Kit (Homo sapiens, UniProt P10721, D816H); experiment: ATP competitive inhibition of human c-Kit D816H mutant
[23] = biological target: T1, Serine/threonine-protein kinase ATR (Homo sapiens, UniProt Q13535); experiment: Inhibition of recombinant human full-length N-terminal Flag epitope-tagged ATR expressed in HEK293T cells using ASELPASQPQPFSAKKK peptide as substrate measured after 24 hrs in presence of [gamma-33P] ATP by microbeta liquid scintillation counting analysis; method in brief: as §2
Homo sapiens [24] = species on record: Homo sapiens; experiment: Selectivity ratio of Ki for full-length ATM (unknown origin) to Ki for recombinant human full-length N-terminal Flag epitope-tagged ATR expressed in HEK293T cells; type: cell-based
Method in brief: (§3)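 Ratio of Ki values from the radiometric [γ-33P]ATP phosphocellulose-capture assays with full-length kinases: ATM or DNA-PK Ki over ATR Ki.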

[25] = biological target: T1, Serine/threonine-protein kinase ATR; experiment: Inhibition of ATR in human HCT116 cells assessed as reduction in histone H2AX phosphorylation by Hoechst staining-based immunofluorescence microscopic analysis; type: cell-based
Homo sapiens [26] = species on record: Homo sapiens; experiment: Selectivity ratio of Ki for purified recombinant human full-length DNA-PK to Ki for recombinant human full-length N-terminal Flag epitope-tagged ATR expressed in HEK293T cells; method in brief: as §3
HCT-116 [27] = experiment: Potentiation of cisplatin-induced antiproliferative activity against human HCT116 cells assessed as reduction in cell viability at 500 nM measured after 96 hrs by MTS assay; type: functional, cell-based
Method in brief: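 HCT116 cells from ATCC, exponentially growing, plated and left to adhere overnight. Compound and cisplatin added at the indicated concentrations, then incubated 96 h. MTS reagent added and absorbance read at 490 nm after 1 h. Synergy and antagonism assessed with Macsynergy analysis.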

Chain of Serine-protein kinase ATM (Q13315 whole entry, the tested form may be a part): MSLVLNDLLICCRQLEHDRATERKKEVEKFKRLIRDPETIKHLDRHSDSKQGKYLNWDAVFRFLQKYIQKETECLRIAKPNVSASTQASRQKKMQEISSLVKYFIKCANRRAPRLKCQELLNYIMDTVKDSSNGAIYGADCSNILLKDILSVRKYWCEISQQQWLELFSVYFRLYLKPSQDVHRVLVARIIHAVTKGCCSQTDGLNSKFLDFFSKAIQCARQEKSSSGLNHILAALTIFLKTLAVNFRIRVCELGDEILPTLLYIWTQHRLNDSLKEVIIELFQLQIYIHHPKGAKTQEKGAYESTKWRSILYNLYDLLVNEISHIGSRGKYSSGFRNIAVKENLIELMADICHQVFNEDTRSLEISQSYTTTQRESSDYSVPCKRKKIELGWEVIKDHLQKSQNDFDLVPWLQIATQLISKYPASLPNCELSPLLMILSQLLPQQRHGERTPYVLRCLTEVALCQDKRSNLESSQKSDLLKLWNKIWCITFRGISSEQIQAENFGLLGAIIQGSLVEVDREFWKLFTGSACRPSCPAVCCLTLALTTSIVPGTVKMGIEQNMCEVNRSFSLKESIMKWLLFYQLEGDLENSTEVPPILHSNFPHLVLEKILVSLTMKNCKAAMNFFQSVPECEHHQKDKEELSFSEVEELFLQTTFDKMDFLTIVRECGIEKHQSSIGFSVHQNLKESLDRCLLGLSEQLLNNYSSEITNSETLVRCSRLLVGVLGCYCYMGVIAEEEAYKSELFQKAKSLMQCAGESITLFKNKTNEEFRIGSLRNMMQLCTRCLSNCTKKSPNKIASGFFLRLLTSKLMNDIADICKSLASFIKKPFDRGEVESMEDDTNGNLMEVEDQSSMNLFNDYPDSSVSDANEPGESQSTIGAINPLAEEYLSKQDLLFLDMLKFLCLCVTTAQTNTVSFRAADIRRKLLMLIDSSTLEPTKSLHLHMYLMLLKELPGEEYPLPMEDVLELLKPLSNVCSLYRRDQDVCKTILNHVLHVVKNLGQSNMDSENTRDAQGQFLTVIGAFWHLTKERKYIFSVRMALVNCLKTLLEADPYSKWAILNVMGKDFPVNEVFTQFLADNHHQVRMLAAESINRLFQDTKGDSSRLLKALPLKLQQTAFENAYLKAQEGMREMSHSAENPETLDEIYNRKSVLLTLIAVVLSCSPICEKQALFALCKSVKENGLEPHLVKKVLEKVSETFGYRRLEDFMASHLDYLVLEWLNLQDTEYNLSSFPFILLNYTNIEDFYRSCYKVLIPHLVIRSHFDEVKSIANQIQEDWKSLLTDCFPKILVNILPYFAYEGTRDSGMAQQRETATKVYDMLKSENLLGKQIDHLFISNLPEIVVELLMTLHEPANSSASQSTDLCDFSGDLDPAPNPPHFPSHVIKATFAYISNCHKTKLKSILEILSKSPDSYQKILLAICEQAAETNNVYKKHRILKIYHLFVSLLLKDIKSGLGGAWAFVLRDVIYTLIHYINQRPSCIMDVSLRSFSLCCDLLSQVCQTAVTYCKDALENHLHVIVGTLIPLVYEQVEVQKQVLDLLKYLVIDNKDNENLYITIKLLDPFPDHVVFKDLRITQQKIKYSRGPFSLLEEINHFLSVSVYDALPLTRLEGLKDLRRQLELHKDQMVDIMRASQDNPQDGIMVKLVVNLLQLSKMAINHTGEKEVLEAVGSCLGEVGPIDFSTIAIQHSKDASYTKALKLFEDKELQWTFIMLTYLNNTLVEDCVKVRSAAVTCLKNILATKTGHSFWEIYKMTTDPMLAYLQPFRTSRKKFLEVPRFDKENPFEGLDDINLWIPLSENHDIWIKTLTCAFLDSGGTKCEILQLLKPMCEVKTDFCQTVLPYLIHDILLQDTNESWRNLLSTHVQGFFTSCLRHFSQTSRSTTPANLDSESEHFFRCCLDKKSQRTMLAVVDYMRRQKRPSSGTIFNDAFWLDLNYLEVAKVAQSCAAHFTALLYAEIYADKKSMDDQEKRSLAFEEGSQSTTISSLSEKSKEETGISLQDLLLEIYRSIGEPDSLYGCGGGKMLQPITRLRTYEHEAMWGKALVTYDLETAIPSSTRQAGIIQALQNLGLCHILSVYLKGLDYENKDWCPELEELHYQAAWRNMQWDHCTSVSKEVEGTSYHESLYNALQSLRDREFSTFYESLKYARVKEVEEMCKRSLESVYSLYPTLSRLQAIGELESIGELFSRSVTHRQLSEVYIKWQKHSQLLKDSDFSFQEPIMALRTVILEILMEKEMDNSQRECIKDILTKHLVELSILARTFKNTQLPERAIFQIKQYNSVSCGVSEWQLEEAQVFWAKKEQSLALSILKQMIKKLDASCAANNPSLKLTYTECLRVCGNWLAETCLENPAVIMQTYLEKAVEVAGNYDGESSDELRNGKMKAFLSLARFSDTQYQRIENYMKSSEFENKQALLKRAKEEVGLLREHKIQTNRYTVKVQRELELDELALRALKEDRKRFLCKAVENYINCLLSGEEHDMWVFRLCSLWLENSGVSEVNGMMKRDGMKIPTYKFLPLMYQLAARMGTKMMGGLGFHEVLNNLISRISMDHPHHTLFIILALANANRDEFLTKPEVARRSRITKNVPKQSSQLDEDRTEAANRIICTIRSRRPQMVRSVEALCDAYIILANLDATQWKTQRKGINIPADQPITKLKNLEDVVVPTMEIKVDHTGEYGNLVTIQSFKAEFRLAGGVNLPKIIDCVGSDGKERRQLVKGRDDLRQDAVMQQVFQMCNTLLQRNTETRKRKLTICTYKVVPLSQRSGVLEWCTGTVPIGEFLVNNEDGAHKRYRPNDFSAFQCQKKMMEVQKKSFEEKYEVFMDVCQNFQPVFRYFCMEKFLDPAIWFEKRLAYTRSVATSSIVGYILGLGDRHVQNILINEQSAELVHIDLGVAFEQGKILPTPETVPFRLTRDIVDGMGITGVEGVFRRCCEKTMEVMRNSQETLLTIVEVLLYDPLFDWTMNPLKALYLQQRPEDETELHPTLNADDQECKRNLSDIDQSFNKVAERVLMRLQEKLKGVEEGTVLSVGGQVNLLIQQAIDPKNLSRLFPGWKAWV
Chain of Glycogen synthase kinase-3 beta (P49841 whole entry): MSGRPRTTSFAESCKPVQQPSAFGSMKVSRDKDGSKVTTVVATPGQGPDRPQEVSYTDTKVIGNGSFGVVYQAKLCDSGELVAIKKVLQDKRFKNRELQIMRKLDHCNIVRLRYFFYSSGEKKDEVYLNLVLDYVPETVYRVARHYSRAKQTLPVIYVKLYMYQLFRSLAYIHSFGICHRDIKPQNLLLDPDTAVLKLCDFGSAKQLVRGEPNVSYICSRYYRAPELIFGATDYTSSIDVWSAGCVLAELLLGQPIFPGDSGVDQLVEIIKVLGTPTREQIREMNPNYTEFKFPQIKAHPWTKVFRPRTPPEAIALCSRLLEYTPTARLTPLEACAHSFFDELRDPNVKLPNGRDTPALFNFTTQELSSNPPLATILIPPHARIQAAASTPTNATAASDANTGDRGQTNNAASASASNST
Chain of Mitogen-activated protein kinase kinase kinase 9 (P80192 whole entry): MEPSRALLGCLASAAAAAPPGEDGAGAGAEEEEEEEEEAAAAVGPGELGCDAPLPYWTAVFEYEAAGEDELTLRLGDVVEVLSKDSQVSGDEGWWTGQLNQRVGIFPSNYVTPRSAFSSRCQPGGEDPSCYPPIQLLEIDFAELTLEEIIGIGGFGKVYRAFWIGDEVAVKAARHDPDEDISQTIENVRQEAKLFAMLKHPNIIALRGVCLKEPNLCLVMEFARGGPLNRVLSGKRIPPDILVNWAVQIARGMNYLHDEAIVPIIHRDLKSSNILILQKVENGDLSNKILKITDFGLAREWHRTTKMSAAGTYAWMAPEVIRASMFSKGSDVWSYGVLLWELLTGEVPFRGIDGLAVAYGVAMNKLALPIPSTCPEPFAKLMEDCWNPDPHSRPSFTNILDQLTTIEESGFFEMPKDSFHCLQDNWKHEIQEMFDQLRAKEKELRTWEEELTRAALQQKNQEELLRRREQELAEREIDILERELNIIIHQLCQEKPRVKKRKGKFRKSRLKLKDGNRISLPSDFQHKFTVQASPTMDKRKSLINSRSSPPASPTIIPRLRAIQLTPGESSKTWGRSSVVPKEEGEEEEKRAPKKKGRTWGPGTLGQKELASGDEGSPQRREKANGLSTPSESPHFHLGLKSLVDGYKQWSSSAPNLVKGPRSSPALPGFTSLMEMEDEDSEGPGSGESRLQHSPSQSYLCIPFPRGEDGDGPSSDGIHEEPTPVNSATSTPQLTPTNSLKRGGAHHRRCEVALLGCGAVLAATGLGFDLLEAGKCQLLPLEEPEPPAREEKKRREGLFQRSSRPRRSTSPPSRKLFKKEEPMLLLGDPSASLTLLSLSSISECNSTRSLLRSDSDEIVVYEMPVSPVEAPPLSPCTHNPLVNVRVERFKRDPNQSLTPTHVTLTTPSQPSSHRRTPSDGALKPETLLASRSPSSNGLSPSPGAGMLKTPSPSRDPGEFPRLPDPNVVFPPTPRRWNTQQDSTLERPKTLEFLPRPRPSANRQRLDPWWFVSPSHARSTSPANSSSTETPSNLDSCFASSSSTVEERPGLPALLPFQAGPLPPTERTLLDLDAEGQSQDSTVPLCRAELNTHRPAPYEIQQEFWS
Chain of Cytochrome P450 2C9 (P11712 whole entry): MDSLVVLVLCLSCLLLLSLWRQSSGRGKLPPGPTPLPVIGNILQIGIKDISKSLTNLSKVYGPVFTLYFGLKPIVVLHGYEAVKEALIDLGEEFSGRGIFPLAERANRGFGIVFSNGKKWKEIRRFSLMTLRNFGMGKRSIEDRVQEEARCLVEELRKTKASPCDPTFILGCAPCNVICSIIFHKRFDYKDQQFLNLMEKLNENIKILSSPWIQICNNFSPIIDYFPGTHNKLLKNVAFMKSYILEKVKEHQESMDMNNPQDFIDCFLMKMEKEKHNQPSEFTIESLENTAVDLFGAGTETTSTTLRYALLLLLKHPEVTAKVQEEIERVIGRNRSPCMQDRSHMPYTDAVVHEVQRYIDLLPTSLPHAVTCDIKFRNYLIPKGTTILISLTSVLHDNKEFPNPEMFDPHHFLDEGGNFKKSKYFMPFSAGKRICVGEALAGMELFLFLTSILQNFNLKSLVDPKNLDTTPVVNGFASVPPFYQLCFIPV

Row | Structure (SMILES) | solubility [9] | Ki [10] | Ki [15] | Ki [23] | IC50 [25] | also measured
1 | CNCc1ccc(-c2cc(-c3nc(-c4ccc(S(=O)(=O)C(C)C)cc4)cnc3N)on2)cc1 [BERZOSERTIB] | 52 µM (≈ 24.1 µg/mL) | > 4 µM | 0.044 µM |  |  | IC50 [1]: 3 µM; Papp A→B [2]: 7.2 ×10⁻⁶ cm/s; Ki [3]: 0.13 µM; half-life [4]: 11.6 h; Ki [5]: 0.059 µM; IC50 [6]: > 30 µM; Ki [7]: 0.018 µM; Activity (HCT-116 [8]): Active; Ki [11]: 0.14 µM; Ki [12]: 0.03 µM; Ki [13]: 0.15 µM; Ki [14]: 0.015 µM; Vd [16]: 21 L/kg; Ki [17]: 0.033 µM; Ki [18]: 0.008 µM; pKa [19]: 8.2; Ki [20]: 0.19 µM; IC50 (Cytochrome P450 2C9): > 30 µM; Ki [21]: 0.026 µM; Ki [22]: 0.039 µM
2 | CC(C)S(=O)(=O)c1ccc(-c2cnc(N)c(-c3cc(-c4ccc(CNC5CCOCC5)cc4)no3)n2)cc1 | 0.8 µM (≈ 0.427 µg/mL) | > 4 µM | 0.189 µM |  |  | pKa [19]: 9.7
3 | CC(C)S(=O)(=O)c1ccc(-c2cnc(N)c(-c3nnc(-c4ccccc4)s3)n2)cc1 |  | > 4 µM | > 4 µM | 0.001 µM | 1.7 µM | Ratio Ki (Homo sapiens [24]): > 1000; Ratio Ki (Homo sapiens [26]): > 1000
4 | CNCc1ccc(-c2cc(-c3nc(-c4ccc(S(=O)(=O)C(C)C)cc4)cnc3N)on2)cc1Cl | 1.36 µM (≈ 0.677 µg/mL) | > 4 µM | 0.19 µM | 0.0024 µM | 0.13 µM | 
5 | CCNCc1ccc(-c2cc(-c3nc(-c4ccc(S(=O)(=O)C(C)C)cc4)cnc3N)on2)cc1 | 72 µM (≈ 34.4 µg/mL) | 3.35 µM | 0.047 µM | 0.00021 µM | 0.076 µM | 
6 | CS(=O)(=O)c1ccc(-c2cnc(N)c(C(=O)Nc3ccccc3)n2)cc1 |  |  |  |  |  | Activity (HCT-116 [27]): Active
7 | CC(C)S(=O)(=O)c1ccc(-c2cnc(N)c(C3CC(c4ccccc4)=NO3)n2)cc1 (racemic) |  | > 4 µM | > 4 µM |  | > 2.5 µM | 
8 | CC(C)S(=O)(=O)c1ccc(-c2cnc(N)c(-c3ncc(-c4ccccc4)o3)n2)cc1 |  | > 4 µM | > 10 µM |  | > 2.5 µM | 
9 | CC(C)S(=O)(=O)c1ccc(-c2cnc(N)c(-c3cnc(-c4ccccc4)o3)n2)cc1 |  | > 4 µM | > 10 µM | 0.021 µM |  | 
10 | CC(C)S(=O)(=O)c1ccc(-c2cnc(N)c(-c3nnc(-c4ccccc4)o3)n2)cc1 |  | 8.9 µM | > 10 µM | 0.001 µM | 0.41 µM | Ratio Ki (Homo sapiens [24]): > 1000; Ki [11]: 0.022 µM; Ratio Ki (Homo sapiens [26]): > 1000
11 | CC(C)S(=O)(=O)c1ccc(-c2cnc(N)c(-c3cc(-c4ccccc4)on3)n2)cc1 |  | > 4 µM | 1.3 µM | 0.002 µM | 0.8 µM | Ki [11]: 0.53 µM
12 | CC(C)S(=O)(=O)c1ccc(-c2cnc(N)c(-c3cc(-c4ccc([C@@H](C)N)cc4)no3)n2)cc1 | 45.1 µM (≈ 20.9 µg/mL) | 1.7 µM | 0.105 µM | 0.00053 µM | 0.13 µM | 
13 | CC(C)S(=O)(=O)c1ccc(-c2cnc(N)c(C(=O)Nc3ccccc3)n2)cc1 |  | 2.8 µM | 4 µM | 0.004 µM | 1.03 µM | 
14 | CC(C)S(=O)(=O)c1ccc(-c2cnc(N)c(-c3nc(-c4ccccc4)no3)n2)cc1 |  | > 1.6 µM | 1.35 µM | 0.026 µM | > 2.5 µM | 
15 | CC(C)S(=O)(=O)c1ccc(-c2cnc(N)c(-c3cc(-c4ccc([C@H](C)N)cc4)no3)n2)cc1 | 27.9 µM (≈ 12.9 µg/mL) | 0.785 µM | 0.082 µM | 0.00124 µM | 0.3 µM | 
16 | CC(C)S(=O)(=O)c1ccc(-c2cnc(N)c(-c3cc(-c4ccc(CN)cc4)no3)n2)cc1 | 12.5 µM (≈ 5.62 µg/mL) | > 4 µM | 0.115 µM | 0.00027 µM | > 25 µM | 
17 | CC(C)S(=O)(=O)c1ccc(-c2cnc(N)c(-c3cc(-c4ccccc4)no3)n2)cc1 | < 0.3 µM | > 4 µM | 1.4 µM | 0.001 to 0.0013 µM | 1.1 µM | Ratio Ki (Homo sapiens [24]): > 1000; Ki [11]: 0.65 µM; Ratio Ki (Homo sapiens [26]): > 1000
18 | CC(C)S(=O)(=O)c1ccc(-c2cnc(N)c(-c3noc(-c4ccccc4)n3)n2)cc1 |  | 4 µM | 0.4 µM | 0.005 µM | 2.3 µM | 
19 | CNCc1ccc(-c2cc(-c3nc(-c4ccc(S(=O)(=O)C(C)C)cc4)cnc3N)on2)c(Cl)c1 | 4.4 µM (≈ 2.19 µg/mL) | 2.61 µM | 0.093 µM | 0.00075 µM | 0.21 µM | 
20 | CC(C)S(=O)(=O)c1ccc(-c2cnc(N)c(-c3cn(-c4ccccc4)nn3)n2)cc1 |  | > 4 µM | 1.3 µM |  | > 2.5 µM | 
